From ChEMBL document CHEMBL4145465, “Design, synthesis and biological evaluation of novel ring-opened cromakalim analogues with relaxant effects on vascular and respiratory smooth muscles and as stimulators of elastin synthesis” (Eur J Med Chem, 2018)
The source made the active and inactive calls. The rule behind the calls is not given here.

Key:
[1] = tested on: Thoracic aorta; experiment: Vasorelaxing activity in Wistar rat endothelium-denuded thoracic aorta ring assessed as reduction in 30 mM KCl-induced contraction after 15 mins in presence of 1 uM glibenclamide; format: functional, tissue-based; settings: 0.25 h, in the assay text read “endothelium-intact” for “endothelium-denuded”
Outline: (§1)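 Female Wistar rat aortic rings were contracted with 30 mM KCl while continuously bathed in 1 or 10 µM glibenclamide. Compound in DMSO was added cumulatively up to 300 µM, each step held ≥15 min to a plateau. EC50 was derived by non-linear regression and compared with the EC50 obtained without glibenclamide.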

[2] = tested on: Thoracic aorta; experiment: Vasorelaxing activity in Wistar rat endothelium-denuded thoracic aorta ring assessed as reduction in 80 mM KCl-induced contraction after 15 mins; format: functional, tissue-based; settings: 0.25 h, in the assay text read “endothelium-intact” for “endothelium-denuded”
Outline: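 Female Wistar rat aortic rings were depolarized with an 80 mM KCl solution (NaCl 43.6 mM). Once the plateau was reached, compound in DMSO was added cumulatively up to 300 µM. EC50 was obtained by non-linear regression of concentration-response curves.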

[3] = tested on: Thoracic aorta; experiment: Vasorelaxing activity in Wistar rat endothelium-intact thoracic aorta ring assessed as reduction in 30 mM KCl-induced contraction after 15 mins; settings: 0.25 h
[4] = tested on: VSMC; experiment: Induction of elastin synthesis in rat VSMC at 50 uM after 48 hrs by ELISA relative to control; format: functional
Outline: (§2)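 Rat aortic VSMCs (collagenase/elastase digestion of intima-media, grown in DMEM 20% FBS on gelatin) serum-starved overnight in 1% FBS-DMEM, seeded 25000 cells/well, then exposed 48 h to compound in DMSO (<1% final); DMSO-only negative control, diazoxide reference. Fixed cells immunostained for elastin with HRP secondary, TMB substrate, absorbance 450 nm; 5-7 wells per concentration.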

[5] = tested on: Thoracic aorta; experiment: Vasorelaxing activity in Wistar rat endothelium-intact thoracic aorta ring assessed as reduction in 30 mM KCl-induced contraction at 300 uM after 15 mins relative to DMSO; settings: 0.25 h
[6] = tested on: VSMC; experiment: Induction of elastin synthesis in rat VSMC at 20 uM after 48 hrs by ELISA; format: functional, cell-based; outline: as §2
[7] = tested on: Trachea; experiment: Tracheorelaxant activity in Wistar rat trachea tonus assessed as reduction in 30 mM KCl-induced contraction at 100 uM after 15 mins relative to control; format: functional; settings: 0.25 h
Outline: (§3)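 Trachea rings (3-4 mm) from female Wistar rats were held in a 10 ml organ bath under the same conditions as the aorta and contracted with 30 mM KCl. Compound in DMSO was added cumulatively. EC50 was derived by non-linear regression; Emax is % relaxation at 100 µM.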

[8] = tested on: Trachea/thoracic aorta; experiment: Ratio of EC50 for Wistar rat trachea tonus to EC50 for Wistar rat endothelium-denuded thoracic aorta ring; format: functional; settings: in the assay text read “endothelium-intact” for “endothelium-denuded”
Outline: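 Ratio of trachea EC50 to aorta EC50, both measured against 30 mM KCl contraction in female Wistar rat rings, with cumulative compound addition in DMSO and EC50 from non-linear regression.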

[9] = Ionozation constant, pKa of the compound at pH 3 to 12 at 25 degC by UV/VIS spectrophotometric method; format: physicochemical
[10] = tested on: Thoracic aorta; experiment: Vasorelaxing activity in Wistar rat endothelium-denuded thoracic aorta ring assessed as reduction in 30 mM KCl-induced contraction after 15 mins in presence of 10 uM glibenclamide; format: functional, tissue-based; settings: 0.25 h, in the assay text read “endothelium-intact” for “endothelium-denuded”; outline: as §1
[11] = tested on: Trachea; experiment: Tracheorelaxant activity in Wistar rat trachea tonus assessed as reduction in 30 mM KCl-induced contraction after 15 mins; format: functional, tissue-based; settings: 0.25 h; outline: as §3

Row | Structure (SMILES) | EC50 [1] [µM] | EC50 [2] [µM] | EC50 [3] [µM] | Activity [4] | Emax [5] [%] | Activity [6] | Emax [7] [%] | Ratio EC50 [8] | pKa [9] | EC50 [10] [µM] | EC50 [11] [µM]
1 | CC(NC(=O)NS(=O)(=O)c1ccc(Cl)cc1)c1cc(Br)ccc1OCc1ccccc1 (racemic) | 78.4 | 61.6 | 57.5 | Active | 95.1 | inactive | 161 | 0.5 | 5.31 | 54.6 | 30.8
2 | CC1(C)Oc2ccc(C#N)cc2[C@H](N2CCCC2=O)[C@H]1O [(-)-CROMAKALIM] | 3.4 | 191 | 0.13 | – | – | – | 70.1 | 956.9 | – | 87.2 | 124
3 | COc1ccc(Cl)cc1C(C)NC(=O)N(C)S(=O)(=O)c1ccccc1 (racemic) | 6.7 | 5.3 | 7.2 | Active | 103 | Active | 154 | 0.2 | – | 8.6 | 1.7
4 | COc1ccc(CCN(C)CCCC(C#N)(c2ccc(OC)c(OC)c2)C(C)C)cc1OC (centres undefined) [VERAPAMIL] | 0.07 | 0.05 | 0.06 | – | – | – | – | 28.7 | – | 0.07 | 0.89
5 | Cc1ccc(OCc2ccccc2)c(C(C)NC(=O)NS(=O)(=O)c2ccc(Cl)cc2)c1 (racemic) | 90.5 | 60.9 | 65.3 | inactive | 126 | inactive | 172 | 0.5 | – | 69.3 | 30.4
